Read-outs that look alike come from different tables or passages of the source.
Experiments:
[1] = test system: orthotopic U87MG-Luc glioblastoma; assay: In vivo anti-tumor effects; design: species or system nude mice; settings: 12 times over a 24-hr interval, after 12 days; for tumor growth (luminescence intensity) versus saline: 1 nmol/20 g i.v., n = 5 per group
In short: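 U87MG-Luc cells (3 × 10⁵ in 3 μL ice-cold PBS) were implanted stereotaxically into BALB/c nude mice (2 mm right of bregma, 3 mm deep). Dosing began once IVIS detected tumours. Twenty mice were randomised into 4 groups (2 male, 3 female each). Groups were saline, scrambled 1 nmol/20 g, or test 0.5 or 1 nmol/20 g, i.v. 12 times at 24-hr intervals. IVIS luminescence was read on days 0, 7 and 12, then excised brains were imaged.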

[2] = test system: orthotopic U87MG-Luc glioblastoma; assay: Survival monitoring assay; assay type: in vivo, nude mice; settings: 3 nmol/20 g mixed with Gelofusine (4 mg/20 g) i.v. at 48-hr interval; for median survival time: n = 5
In short: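 Fifteen orthotopic U87MG-Luc nude mice were randomised into 3 groups (2 male, 3 female each). Each received saline, scrambled conjugate or test conjugate (3 nmol/20 g) i.v. every 48 hr, all mixed with Gelofusine (4 mg/20 g). Body weight was recorded daily and IVIS luminescence on days 0, 7 and 28. Mice were sacrificed at 40% loss of primary body weight.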

PIK3CB protein [3] = assay: PIK3CB protein level by western blot in U87MG cells; assay type: cell-based, human; settings: 72-hr treatment, normalized with GAPDH
U87MG cells [4] = assay: Confocal fluorescence microscopy of intracellular distribution; assay type: cell-based, human; settings: for intracellular distribution (Cy5, confocal): Opti-MEM
In short: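 U87MG cells were exposed to Cy5-labelled molecules at 600 nM in Opti-MEM for 12 hr at 37°C, with or without prior blocking using excess biRGD peptide. Cells were PBS-washed, fixed in 4% paraformaldehyde for 15 min at room temperature, stained with anti-TGN46 and an Alexa Fluor 488 secondary, then imaged by confocal microscopy.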

[5] = test system: orthotopic U87MG-Luc glioblastoma; assay: In vivo distribution assay; design: species or system nude mice
In short: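 Orthotopic U87MG-Luc nude mice received a single i.v. dose (1 nmol/20 g) of Cy5-labelled conjugate, conjugate plus Gelofusine (4 mg/20 g), unconjugated Cy5-siRNA, or monovalent comparator. Whole-body IVIS Cy5 imaging (ex 640 nm, em 680 nm) was done at 12, 24, 36 and 48 hr. At 24 hr some mice were sacrificed and their tumours and major organs imaged ex vivo.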

U87MG cells [6] = assay: Cellular uptake by flow cytometry; assay type: cell-based, human
In short: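 U87MG cells were exposed to Cy5-labelled conjugate at 100, 200, 400 or 600 nM, or Cy5-labelled comparators at 600 nM, in Opti-MEM for 12 hr at 37°C. Cells were trypsinised, washed twice in PBS, resuspended, and Cy5 was read by flow cytometry. Receptor blocking used pre-treatment with excess unconjugated biRGD peptide.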

[7] = test system: orthotopic U87MG-Luc glioblastoma; assay: Immunofluorescence analysis of frozen brain sections; assay type: in vivo, nude mice; settings: 1 nmol/20 g i.v., confocal
In short: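 Orthotopic U87MG-Luc nude mice received a single i.v. dose of Cy5-labelled siRNA (1 nmol/20 g). Brains taken from the imaging study were frozen at –80°C and sectioned. Sections were stained for CD31 (vessels) and with DAPI, then imaged by confocal microscopy (Cy5 ex 640 nm, em 680 nm). Normal brain served as comparison.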

HeLa cells = assay: Cellular uptake by flow cytometry; assay type: cell-based; settings: HeLa (αvβ3-negative), 600 nM, Opti-MEM, 12 h, 37°C, Cy5 flow cytometry
[8] = test system: orthotopic U87MG-Luc glioblastoma; assay: ki67 staining and TUNEL assay of tumor sections; assay type: in vivo, nude mice
In short: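 Tumours from the anti-tumour study were used (saline, scrambled 1 nmol/20 g, or test 0.5 or 1 nmol/20 g, i.v. 12 times at 24-hr intervals). They were fixed in 4% paraformaldehyde, paraffin-embedded and cut into 5-μm sections. Sections were stained by Ki67 immunohistochemistry and TUNEL kit. Results were expressed as Ki67-positive/total cells and apoptotic index (TUNEL-positive/total cells).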

U87MG cells [9] = assay: Transwell migration assay; assay type: cell-based, human; settings: 100-600 nM, 48-hr treatment, Matrigel-coated 8-μm inserts, migration 24 hr
In short: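 U87MG cells were exposed to test conjugate (100–600 nM) or scrambled conjugate (600 nM) in serum-free Opti-MEM for 24 hr, then held 48 hr with 10% serum. Cells (5 × 10⁴ in serum-free DMEM) were placed on Matrigel-coated (2 mg/mL) 8-μm inserts, with 10% FBS DMEM below, and allowed to migrate 24 hr. Crystal-violet-stained cells were counted in five random fields.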

U87MG cells [10] = assay: Cell apoptosis analysis, Annexin V-FITC/PI flow cytometry; assay type: cell-based, human; settings: 72 hr post-treatment
In short: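 U87MG cells attached 24 hr, then exposed to the test conjugate (100, 200, 400 or 600 nM) or scrambled conjugate (600 nM) in serum-free Opti-MEM for 24 hr; untreated control. 10% serum was then added and cells held 72 hr. Apoptosis was measured by Annexin V-FITC/PI staining per kit and read on a flow cytometer as apoptosis rate.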

[11] = Hepatotoxicity, serum ALT; design: species or system nude mice; settings: serum from in vivo anti-tumor assay
In short: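 Serum came from orthotopic U87MG-Luc nude mice in the anti-tumour study. Dosing was saline, scrambled conjugate 1 nmol/20 g, or test conjugate 0.5 or 1 nmol/20 g, given i.v. 12 times at 24-hr intervals. Serum was collected after sacrifice on day 12. ALT was measured on an automated chemistry analyser following the manufacturer's instructions.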

[12] = Immunogenicity evaluation, serum cytokines by ELISA; assay type: in vivo, BALB/c mice; settings: 5nmol/20 g single injection, serum at 6hr
In short: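 Immunocompetent BALB/c mice (4–6 weeks, ~20 g) got a single injection of saline or test conjugate (5 nmol/20 g), alone or mixed with Gelofusine (4 mg/20 g). Serum was collected at 6 hr, and IL-6, IFN-β and TNF-α were measured by ELISA kit.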

Serum stability assay = assay type: in vitro ADME; settings: 5 μL 20 μM mixed with 5 μL mouse serum, 37°C, 1.2% agarose gel
PIK3CB mRNA [13] = assay: In vivo silencing, PIK3CB mRNA in tumor by qRT-PCR; design: species or system human; settings: versus saline and biRGD-siNC
PIK3CB protein [14] = assay type: in vivo, human
PIK3CB mRNA [15] = assay: PIK3CB mRNA level by qRT-PCR in U87MG cells; assay type: cell-based, human; settings: no transfection agent, 48 hr, normalized with GAPDH
kidneys = assay: Histopathological evaluation of kidneys; assay type: in vivo, nude mice; settings: 1 nmol/20 g i.v., 12 times over a 24-hr interval, H&E
In short: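 Kidneys from orthotopic U87MG-Luc nude mice dosed i.v. 12 times at 24-hr intervals were used. Tissues were fixed at once in 4% paraformaldehyde, paraffin-embedded, cut into 5-μm sections and stained with H&E for histology.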

[16] = 0.5 nmol/20 g i.v. x12, versus saline and biRGD-siNC
[17] = 1 nmol/20 g i.v. x12, versus saline and biRGD-siNC

[cyclo(Arg-Gly-Asp-D-Phe-Lys)-Ahx]2-Glu-PEG-MAL (bicyclic or more) [biRGD-siNC, reference compound]
tumor growth (luminescence intensity) versus saline [1]: no significant difference
course of body weight [2]: rapid decrease in body weight
median survival time [2]: 23 days
PIK3CB protein level, remaining amount (PIK3CB protein [3]; 600 nM): almost no effect

[cyclo(Arg-Gly-Asp-D-Phe-Lys)-Ahx]2-Glu-PEG-MAL (bicyclic or more) [biRGD-siNC-Cy5]
intracellular distribution after pre-treating with excess biRGD peptide (U87MG cells [4]; U87MG blocked with biRGD (1 μM)): inhibited
intracellular distribution (Cy5, confocal) (U87MG cells [4]; U87MG, 600 nM): substantial uptake and wide distribution in the cell
subcellular localization versus trans-Golgi marker TGN46 (U87MG cells [4]; U87MG, 600 nM, anti-TGN46/Alexa Fluor 488): substantial overlap with TGN46 protein
time of peak Cy5 fluorescence intensity of orthotopic GBM ([5]; 1 nmol/20 g i.v. single dose, IVIS): 24 h
Cy5 fluorescence within the tumor and kidneys ([5]; 1 nmol/20 g i.v. single dose, IVIS at 12, 24, and 36 hr): high red Cy5 fluorescent expressions
presence in other main organs (heart, spleen, and lung), ex vivo ([5]; 1 nmol/20 g i.v., organs excised at 24 hr): not found
ex vivo targeting of GBM-bearing brain tissue ([5]; 1 nmol/20 g i.v., organs excised at 24 hr, ex vivo Cy5 imaging): specifically target the GBM-bearing brain tissue
uptake after blocking integrin αvβ3 receptors (U87MG cells [6]; U87MG pre-treated with 1 μM unconjugated biRGD peptide, 37°C, 1 hr): inhibited
uptake relative to cRGD-siNC-Cy5 (U87MG cells [6]; U87MG, 600 nM, 12 hr, Cy5 flow cytometry): approximately twice
cellular uptake (U87MG cells [6]; U87MG, 100 to 600 nM, Opti-MEM, 12 hr, 37°C, Cy5 flow cytometry): enhanced cellular uptake that increased progressively
saturation of uptake (U87MG cells [6]; U87MG, tested range 100 to 600 nM): No evidence of saturation of uptake
Cy5 signal in sections of GBM-bearing brain tissues ([7]; CD31 staining): significantly higher
Cy5 signal in sections of normal brain tissues [7]: little
cellular uptake (HeLa cells): no uptake

[cyclo(Arg-Gly-Asp-D-Phe-Lys)-Ahx]2-Glu-PEG-MAL (bicyclic or more) [biRGD-siPIK3CB]
apoptotic tumor cells (TUNEL) [8, 16]: obviously higher number
proliferative cells in tumors (ki67) [8, 16]: obviously decreased
apoptotic tumor cells (TUNEL) [8, 17]: obviously higher number
proliferative cells in tumors (ki67) [8, 17]: obviously decreased
number of apoptotic tumor cells, 1 nmol/20 g group relative to 0.5 nmol/20 g group ([8]; TUNEL): about twice
tumor growth (luminescence intensity) versus saline and biRGD-siNC ([1]; 0.5 nmol/20 g i.v.): no significance
tumor growth (luminescence intensity) versus saline [1]: significant tumor growth inhibition
course of body weight [2]: steady
median survival time [2]: 26 days
U87MG cell invasion (transwell migration) (U87MG cells [9]): significantly inhibit
apoptosis rate (U87MG cells [10]; 400 nM): 15.14%
apoptosis rate (U87MG cells [10]; 600 nM): 20.76%
ALT level in the serum versus saline ([11]; mixed with Gelofusine): no statistically meaningful difference
ALT level in the serum versus saline ([11]; Aeroset Chemistry Analyzer): no statistically meaningful difference
IFN-β level of the serum versus saline [12]: no significant difference
IL-6 level of the serum versus saline [12]: no significant difference
TNF-α level of the serum versus saline [12]: no significant difference
degradation in mouse serum at 96 hr (Serum stability assay; 96 hr): low degradation
PIK3CB protein level, remaining amount (PIK3CB protein [3]; 400 nM): about 70%
PIK3CB protein level, remaining amount (PIK3CB protein [3]; 600 nM): about 60%
PIK3CB mRNA expression in tumor (PIK3CB mRNA [13]; 0.5 nmol/20 g i.v. x12, qRT-PCR): obviously low expression
PIK3CB mRNA expression in tumor (PIK3CB mRNA [13]; 1 nmol/20 g i.v. x12, qRT-PCR): obviously low expression
PIK3CB protein level in tumor (immunohistochemistry) (PIK3CB protein [14]; 0.5 nmol/20 g i.v. x12): remarkably low
PIK3CB protein level in tumor (immunohistochemistry) (PIK3CB protein [14]; 1 nmol/20 g i.v. x12): remarkably low
PIK3CB protein level in tumor (western blot) (PIK3CB protein [14]; 1 nmol/20 g i.v. x12): significantly decreased
PIK3CB mRNA level, remaining amount (PIK3CB mRNA [15]; 400 nM): about 60%
PIK3CB mRNA level, remaining amount (PIK3CB mRNA [15]; 600 nM): ~50%
pathological sections of kidneys versus saline (kidneys): mild pathological changes in kidneys

cyclo(Arg-Gly-Asp-D-Phe-Lys) (head to tail) [cRGD-siNC-Cy5, reference compound]
intracellular distribution (Cy5, confocal) (U87MG cells [4]; U87MG, 600 nM): substantial uptake and wide distribution in the cell

siPIK3CB: sense 5′-AC(mC)(mU)G(mU)GGAUACUCAU(mU)A(mA)dTdT-3′, antisense 5′-U(mU)AA(mU)GAGUAUCCA(mC)AG(mG)(mU)dTdT-3′
incubation time in mouse serum after which degraded (Serum stability assay; 0-96 hr): 48 h

Source: publication PMC6178240 (Molecular Therapy. Nucleic Acids, 2018)
